“And” between values parts separate entries of the source, which are not always exact repeats. Equal entries are not always repeated.
How the values were obtained:
[1] = tested on: Mus musculus; experiment: Evaluation for the onset of action of intraperitoneal administration of dose; assay type: functional
[2] = The median lethal dose evaluated after intravenous administration in barbiturates.; assay type: ADME
Method in brief: (§1)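 Male CF-1 mice (29.5 ± 2.5 g). Drug dissolved in 0.1 M aqueous NaOH, diluted with saline, 20 mL/kg ip or iv (caudal vein); doses as free acid. Lethality scored over 24 h. LD50 with 95% confidence limits by Litchfield-Wilcoxon from ≥4 doses giving 10-90% response, 10 mice per dose.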

[3] = tested on: Mus musculus; experiment: (§2) The median anesthetic dose evaluated after intraperitoneal administration in barbiturates.; assay type: functional
Method in brief: (§3)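 Male CF-1 mice (29.5 ± 2.5 g). Drug dissolved in 0.1 M aqueous NaOH (monosodium salt), diluted with saline, dosed at 20 mL/kg ip or iv via caudal vein; weights as free acid. Anesthesia = loss of righting reflex (no recovery from back within 1 min). AD50 with 95% confidence limits by Litchfield-Wilcoxon; ≥4 doses giving 10-90% response, 10 mice per dose.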

[4] = Potency ratio of slower rate (AD50) to that of faster rate (AD50); assay type: functional
Method in brief: (§4)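 Racemate given iv via caudal vein at 20 mL/kg, either fast (about 0.5 s) or slower (about 3.0 s) injection. […] Slow-rate value compared with fast-rate value.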

[5] = tested on: Mus musculus; experiment: (§5) Evaluation after intravenous injection at faster rate (0.5 s); assay type: functional; method in brief: as §3
[6] = tested on: Mus musculus; experiment: Evaluation for duration of recovery tremors after administration of dose; assay type: functional
Method in brief: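 Groups of 40 male CF-1 mice, each given its compound's AD50 dose ip. Recovery tremors recorded for incidence, duration in minutes and graded severity.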

[7] = as §5; assay type: ADME, organism-based; settings: mouse, in vivo
[8] = Ratio of LD50 to AD50 after intravenous administration; assay type: ADME
Method in brief: (§6)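 Therapeutic index, LD50/AD50. Both values from Litchfield-Wilcoxon curves in male CF-1 mice, 10 per dose, ≥4 doses. […] Dosing ip or iv (caudal vein), 20 mL/kg saline vehicle after 0.1 M NaOH.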

[9] = Ratio of LD50 to AD50 after intraperitoneal administration; assay type: ADME; settings: ip; read-out: Therapeutic index; method in brief: as §6
[10] = tested on: Mus musculus; experiment: The median anesthetic dose evaluated after intravenous administration in barbiturates.; assay type: functional; method in brief: as §3
[11] = tested on: Mus musculus; experiment: Evaluation for the duration of action of intraperitoneal administration of dose; assay type: functional
[12] = Potency ratio of slower rate (LD50) to that of faster rate (LD50); assay type: functional; method in brief: as §4
[13] = Potency ratio of compound was measured after intraperitoneal administration; More potent; assay type: functional
Method in brief: (§7)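 Potency relative to the racemate, the standard, from Litchfield-Wilcoxon dose-response curves (≥4 doses, 10 male CF-1 mice each) for loss of righting reflex. Dosing ip or iv (caudal vein) at 20 mL/kg in saline after dissolving in 0.1 M NaOH.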

[14] = Potency ratio of compound to that of racemate was measured after intravenous administration; More potent; assay type: functional; method in brief: as §7
[15] = Potency ratio of compound to that of racemate was measured after intraperitoneal administration; assay type: functional; method in brief: as §7
[16] = The median lethal dose evaluated after intraperitoneal administration in barbiturates.; assay type: ADME; settings: ip; method in brief: as §1
[17] = Potency ratio of compound was measured after intravenous administration; assay type: functional; method in brief: as §7
[18] = as §2; assay type: functional; settings: ip; method in brief: as §3

SMILES | Onset of action [1] [min] | LD50 [2] [mg/kg] | AD50 [3] [mg/kg] | Potency ratio [4] | AD50 [5] [mg/kg] | Duration [6] [min] | LD50 [7] [mg/kg] | Therapeutic index [8] | selectivity ratio ([8]; read-out: Therapeutic index) | selectivity ratio [9] | AD50 [10] [mg/kg] | Duration [11] [min] | Potency ratio [12] | Potency ratio [13] | Potency ratio [14] | Potency ratio [15] | LD50 [16] [mg/kg] | Potency ratio [17] | LD50 [18] [mg/kg]
C=CCC1(C(C)C#CCC)C(=O)NC(=S)NC1=O (racemic) [RAC THIOHEXITAL] | 3.69 | 53.5 | 25.8 | 2.15 | 9.2 | 5.8 | 31.5 | 3.4 | 2.7 | 2.5 | 19.8 | 12.36 | 1.7 | – | – | – | – | – | –
C=CCC1([C@@H](C)C#CCC)C(=O)NC(=S)NC1=O | 3.49 | – | 18.8 | – | – | 5.4 | – | – | – | 3.2 | 12.3 | 12.15 | – | 1.37 | 1.61 | 1.06 | 59.8 | – | –
C=CCC1([C@H](C)C#CCC)C(=O)NC(=S)NC1=O | – | – | 27.3 | – | – | 6.2 | – | – | – | 2.4 | 24.1 | – | – | – | – | 1.06 and 1.04 | – | 1.22 | 66.1
